Source: PubChem BioAssay (The Scripps Research Institute Molecular Screening Center)
OXTR potentiator: potentiators of human oxytocin receptor; activation, % at 3 µM; CHO-OTR cells, Fluo-8 calcium fluorescence, potentiator mode; 0% = oxytocin EC15, 100% = EC100; actives 0.061% (n = 320,000); AID 2445;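 active means activation above that plate's cutoff, the mean activation of tested compounds plus 3 SD, cut at about 6.6% in these data, passing the limit was not always enough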;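 further: 100% uses oxytocin at 75 nM as the full agonist control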
Target sequence (P30559 whole entry, looked up): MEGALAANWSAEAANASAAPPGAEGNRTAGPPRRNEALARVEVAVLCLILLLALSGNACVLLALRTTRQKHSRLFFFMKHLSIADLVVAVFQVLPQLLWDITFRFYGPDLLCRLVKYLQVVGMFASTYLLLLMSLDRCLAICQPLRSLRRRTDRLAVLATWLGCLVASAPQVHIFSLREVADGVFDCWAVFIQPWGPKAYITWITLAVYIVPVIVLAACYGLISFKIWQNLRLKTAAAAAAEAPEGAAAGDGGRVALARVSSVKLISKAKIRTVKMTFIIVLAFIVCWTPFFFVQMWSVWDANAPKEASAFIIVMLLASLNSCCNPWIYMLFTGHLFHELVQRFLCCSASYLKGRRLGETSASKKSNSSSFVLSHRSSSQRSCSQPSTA
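Assay system: CHO cell line stably expressing human OTR. Reagent: EC15 oxytocin agonist. Dosing: single dose, 3.0 µM nominal final compound concentration. Timing: compound 6 min at room temperature before oxytocin, 100 s read. Signal: kinetic Fluo-8 calcium fluorescence. Controls: oxytocin EC15 low and EC100 high.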
OXTR agonist: human OXTR agonism. activation, % at 3 µM. actives 0.32% (n = 320,000). CHO-OTR cells, Fluo-8 calcium fluorescence; normalized: DMSO 0%, oxytocin 100%. P30559. AID 2435;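 active means activation above the mean of all tested compounds plus 3 SD, cutoff set per screening run, cut at about 20% in these data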;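 further: peak over basal fluorescence ratio from a 100 s FLIPR kinetic read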
V1aR counter: V1a receptor agonism, counter-screen for OXTR agonists | actives 0.25% (n = 320,000) | CHO-V1R cells, Fluo-8 calcium fluorescence, agonist mode; 0% DMSO, 100% 3 nM vasopressin | activation, % at 3 µM;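 active means activation above the mean activation of all tested compounds plus 3 SD, per screening run, cut at about 20% in these data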;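 further: signal is peak over basal fluorescence ratio across a 100 second FLIPR read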
TRPML3 agonist: agonists of human TRPML3 channel | HEK293 TRPML3-YFP, Fluo-8 calcium fluorescence; 100% = the carbachol control signal | activation, % at 3 µM | actives 0.29% (n = 220,000);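 active means activation above its plate's cutoff, the mean activation of the plate's test wells plus 3 SD, cut at about 12% in these data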;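 further: 0% = DMSO only wells and 100% = carbachol wells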
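Test system: HEK293 cells stably carrying human TRPML3-YFP; Doses: single dose, 3 µM final nominal compound, 0.3% DMSO final; Schedule: dye loading 1 h 37 °C then 30 min ambient, 125 s read; Technique: Fluo-8 calcium fluorescence; Benchmarks: high control carbachol 87 µM, low control DMSO.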
TRPN1 ag: agonists of zebrafish TRPN1 channel. HEK293 zebrafish TRPN1-YFP, Fluo-8 calcium fluorescence; 100% = response to 87 µM carbachol. actives 0.18% (n = 220,000). activation, % at 3 µM;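 active means activation above its plate's cutoff, the mean activation of test wells on that plate plus 3 SD, cut at about 19% in these data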;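 further: 0% = DMSO alone and 100% = 87 µM carbachol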
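System: zebrafish TRPN1-YFP in HEK293 cells / Dosing: 3 µM single point / Timing: dye loading 1 h at 37 °C, then 30 min room temperature / Signal: Fluo-8 calcium fluorescence, excitation 470-495 nm, emission 515-575 nm / Read-out basis: percent activation from peak over basal fluorescence ratio, control-normalized / Control set: high carbachol 87 µM, low DMSO alone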
OXTR ag confirm: confirmation of human oxytocin receptor agonists. actives 20% (n = 390). activation, % at 3 µM. CHO-OTR cells, Fluo-8 calcium fluorescence, agonist. AID 434963. shares compounds with OXTR agonist;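 active means mean activation above about 20% derived from the earlier single-dose screen, limit read from the data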;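 further: peak over minimum fluorescence ratio per well during a 100 second FLIPR read; 0% = DMSO alone and 100% = oxytocin high control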
V1R ag counter 3x: counter-screen for oxytocin receptor agonists: V1a receptor agonists; shares compounds with OXTR agonist; CHO-V1R cells, Fluo-8 calcium fluorescence, agonist; activation, % at 3 µM; actives 10% (n = 390); AID 434991;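 active means mean activation over triplicate exceeds the hit threshold set in the earlier primary screen, cut at about 20% in these data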;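 further: peak over basal fluorescence ratio within a 100 second read; 0% = DMSO alone and 100% = 3 nM vasopressin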
OXTR pot cf: confirmation of human oxytocin receptor potentiators; shares compounds with OXTR potentiator; CHO-OTR cells, Fluo-8 calcium fluorescence, potentiation; scaled from low-dose to maximal oxytocin; activation, % at 3 µM; 180 tested, under 10 active; AID 434985;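 active means mean percent activation over triplicates above a cutoff set from solvent-only control plates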;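 further: compounds tested in the presence of an EC15 dose of oxytocin; 0% = EC15 oxytocin with DMSO and 100% = EC100 oxytocin with DMSO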
Starred values were filed as active, the others as inactive; . = no result shown; ! = a repeat was not active. The list is not random: actives were taken first. Their share in the collection is about 0.58%.

SMILES	OXTR potentiator	OXTR agonist	V1aR counter	TRPML3 agonist	TRPN1 ag	OXTR ag confirm	V1R ag counter 3x	others
COc1cc(/C=C2\SC(=O)NC2=O)ccc1OCC(=O)N1CCOCC1	-7.1	0.9	0.8	.	.	.	.
Cc1cn([C@H]2C[C@H](O)[C@@H](COS(=O)(=O)O)O2)c(=O)[nH]c1=O	14.0*	1.9	1.1	.	.	.	.	OXTR pot cf=0.3
Cc1ccc(C)c(NC(=O)C2CCN(C(=O)c3cccs3)CC2)c1	-8.8	1.3	-0.1	.	.	.	.
Cc1cccnc1Nc1ncnc(N)c1[N+](=O)[O-]	10.9*	0.8	0.9	0.3	-0.1	.	.	OXTR pot cf=-4.3
COc1ccccc1CCNCc1ccc(OC)c(OCc2ccccc2)c1	-10.8	21.7*	13.1	1.4	2.8	11.6	8.8
CCCCC(=O)Nc1nc(C)c(C(C)=O)s1	4.9	-0.3	-0.1	-0.2	0.3	.	.
Cc1ccc(Cl)cc1N1CCN(S(C)(=O)=O)CC1	-0.9	0.4	1.8	0.0	-1.3	.	.
COc1cc(CNCCc2c[nH]c3ccccc23)ccc1OCc1ccccc1F	-10.3	22.5*	10.6	1.4	-0.4	12.7	4.5
Cc1nc2ccccc2n2c(O)c(CC(=O)O)cc12	2.1	24.4*	15.5	1.2	0.0	0.9	2.3
Cc1csc(NC(=O)c2cncc(Br)c2)n1	-9.3	-0.1	0.0	-0.2	1.4	.	.
Cc1ccc(CC(=O)NCCc2ccc(S(N)(=O)=O)cc2)cc1	-8.2	-0.4	-0.5	.	.	.	.
O=C(NCc1ccc(F)cc1)C1CCCN1C(=O)Nc1cccc(F)c1 (stereo unspecified)	2.1	-0.8	0.2	.	.	.	.
Cc1cc(/C=C2\C(=N)N3C(SCc4ccccc4)=NSC3=NC2=O)c(C)n1Cc1ccccc1	-6.6	0.2	-0.3	0.6	-0.2	.	.
CCOC(=O)c1c(CSc2ccc(CC)cc2)oc2ccc(O)c(CN(C)C)c12	-17.6	25.1*	14.1	.	.	1.5	4.4
COc1ccc(NC(=O)CSc2nc3ccsc3c(=O)n2CCC(=O)O)c(OC)c1	1.0	0.2	0.4	.	.	.	.
CC(C)CNC(=O)CC(=O)N/N=C/c1ccc(F)cc1	12.2*	2.3	0.3	0.6	-0.4	.	.	OXTR pot cf=-3.5
Cc1ccc(NS(=O)(=O)c2ccc(C(=O)NCC(c3ccco3)N3CCCCC3)cc2)cc1 (stereo unspecified)	-17.1	24.3*	15.8	.	.	23.6*	12.3
O=C1c2ccccc2N2C(=O)c3ccccc3C2N1Cc1ccccc1 (stereo unspecified)	-2.6	-0.5	-1.0	-1.0	-0.9	.	.
Cc1cc(=O)oc2c3c(cc(OCC(=O)NCC(=O)N[C@H](C(=O)O)C(C)C)c12)OC(C)(C)CC3	12.0*	0.0	-1.2	.	.	.	.	OXTR pot cf=-4.6
COc1cccc(CNCCc2c[nH]c3ccccc23)c1OCc1ccccc1	-15.7	29.4*	15.3	0.2	-1.9	17.4	16.0
Fc1ccc([C@@H]2CCNC[C@H]2COc2ccc3c(c2)OCO3)cc1	-10.0	23.2*!	12.6	0.5	0.1	11.4	7.2
CC(C)(C)C(=O)NC(=S)NNC(=O)c1ccncc1	8.1	0.0	0.0	1.0	0.4	.	.
CCOc1ccc(NCCC(O)c2ccc(F)cc2)cc1 (stereo unspecified)	-12.6	-0.6	0.0	.	.	.	.
O=C(CNC(=O)c1ccc(Br)o1)NNC(=O)c1ccccc1F	-0.5	0.1	8.2	.	.	.	.
CC1Cc2c([nH]c3ccccc23)C(=O)N1 (stereo unspecified)	-8.8	-1.2	0.8	.	.	.	.
COc1ccccc1C(=O)NC(=O)COC(=O)CNC(=O)c1ccccc1F	-7.6	0.9	0.5	.	.	.	.
N=c1n(CC(=O)c2ccc(Br)s2)c2ccccc2n1Cc1ccccc1	-22.9	23.1*	19.0	2.4	2.3	21.9*	12.9
